From article PMC5760267 (ChemMedChem, 2016) come the findings set out here.

Molecules are shown by their SMILES.

In the first test the target is human immunoproteasome β5i (Homo sapiens, UniProt P20618+P28062). The test is described as follows: IC50 against β5i. It counts as biochemical. The settings on record: relative to the P1-β-Ala parents PKS2251 and PKS2252, respectively. The procedure, abridged: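 Human immunoproteasome β5i activity was read as ac-ANW-AMC hydrolysis, and constitutive β5c activity as suc-LLVY-AMC hydrolysis. IC50s were determined by a previously reported method. Apparent selectivity index = IC50β5c / IC50β5i. Data reported as mean ± SEM.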
Regarding `C[C@H](NC(=O)C[C@H](CC(=O)NC(C)(C)C)NC(=O)CCc1ccccc1)C(=O)NCc1cccc2ccccc12` [PKS2278], the “reduction of potency against β5i” value was found to be 58 fold.
Same read-out and setting: with `Cc1ccc(S(=O)(=O)N[C@H](CC(=O)N[C@@H](C)C(=O)NCc2cccc3ccccc23)CC(=O)NC(C)(C)C)cc1` [PKS2279] the figure was 2.5 fold.

Staying with this test, now noted: β5i over β5c.
Turning to `Cc1cc(C(=O)N[C@@H](CC(=O)NC(C)(C)C)C(=O)N[C@@H](C)CC(=O)NCc2cccc3ccccc23)no1` [PKS2249], the “SIapp: apparent selectivity index = IC50β5c / IC50β5i” value is reported as 465.
On the same count and under the same terms, with `C[C@@H](CC(=O)NCc1cccc2ccccc12)NC(=O)[C@H](CC(=O)NC(C)(C)C)NC(=O)CCc1ccccc1` [PKS2251] the figure was 1333; with `Cc1ccc(S(=O)(=O)N[C@H](CC(=O)N[C@@H](C)C(=O)NCc2cccc3ccccc23)CC(=O)NC(C)(C)C)cc1` [PKS2279], 2521; with `Cc1ccc(S(=O)(=O)N[C@@H](CC(=O)NC(C)(C)C)C(=O)N[C@@H](C)CC(=O)NCc2cccc3ccccc23)cc1` [PKS2252], 13600.
